ChEMBL document CHEMBL1147748, “Overlapping, nonidentical binding sites of different classes of nonpeptide antagonists for the human gonadotropin-releasing hormone receptor” (J Med Chem, 2006)

Legend:
[1] = molecular target: Gonadotropin-releasing hormone receptor (Homo sapiens, UniProt P30968); experiment: Displacement of [125I]-His5, D-Tyr6]GnRH from human wild type GnRHR
In short: (§1)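 Human GnRH-R (wild type or site-directed point mutant) was transiently expressed in COS-7 cells by electroporation, with cells cultured 36-48 h before membranes were prepared. Membranes (5-20 µg per point) were incubated 2 h at room temperature with 0.3 nM tracer and varying competitor in HEPES pH 7.5, 150 mM NaCl, 0.1% BSA, then filtered and counted.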

[2] = molecular target: Gonadotropin-releasing hormone receptor (Homo sapiens, UniProt P30968, W291F); experiment: Displacement of [125I]-His5, D-Tyr6]GnRH from mutant GnRHR, GnRHR W291F
Gonadotropin-releasing hormone receptor (Homo sapiens, UniProt P30968, W291F), sequence (P30968 whole entry W291F): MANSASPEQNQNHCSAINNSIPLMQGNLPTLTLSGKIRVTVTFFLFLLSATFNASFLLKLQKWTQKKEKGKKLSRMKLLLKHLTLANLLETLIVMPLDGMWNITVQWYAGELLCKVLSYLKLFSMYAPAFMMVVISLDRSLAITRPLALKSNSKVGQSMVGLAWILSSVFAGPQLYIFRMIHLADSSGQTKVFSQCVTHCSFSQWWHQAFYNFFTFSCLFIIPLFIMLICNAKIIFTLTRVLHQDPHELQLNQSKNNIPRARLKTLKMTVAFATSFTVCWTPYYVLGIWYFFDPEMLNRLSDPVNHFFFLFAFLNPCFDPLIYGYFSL

[3] = molecular target: Gonadotropin-releasing hormone receptor (Homo sapiens, UniProt P30968, D293A); experiment: Displacement of [125I]-His5, D-Tyr6]GnRH from mutant GnRHR, GnRHR D293A; in short: as §1
[4] = molecular target: Gonadotropin-releasing hormone receptor (Homo sapiens, UniProt P30968, D293E); experiment: Displacement of [125I]-His5, D-Tyr6]GnRH from mutant GnRHR, GnRHR D293E; in short: as §1
[5] = molecular target: Gonadotropin-releasing hormone receptor (Homo sapiens, UniProt P30968, E295A); experiment: Displacement of [125I]-His5, D-Tyr6]GnRH from mutant GnRHR, GnRHR E295A; in short: as §1
Gonadotropin-releasing hormone receptor (Homo sapiens, UniProt P30968, E295A), sequence (P30968 whole entry E295A): as the sequence (P30968 whole entry W291F) above, with F291W, E295A counted along it

[6] = molecular target: Gonadotropin-releasing hormone receptor (Homo sapiens, UniProt P30968, E295Q); experiment: Displacement of [125I]-His5, D-Tyr6]GnRH from mutant GnRHR, GnRHR E295Q; in short: as §1
[7] = molecular target: Gonadotropin-releasing hormone receptor (Homo sapiens, UniProt P30968, L300K); experiment: Displacement of [125I]-His5, D-Tyr6]GnRH from mutant GnRHR, GnRHR L300K; in short: as §1
[8] = molecular target: Gonadotropin-releasing hormone receptor (Homo sapiens, UniProt P30968, L300V); experiment: Displacement of [125I]-His5, D-Tyr6]GnRH from mutant GnRHR, GnRHR L300V; in short: as §1
[9] = molecular target: Gonadotropin-releasing hormone receptor (Homo sapiens, UniProt P30968, D302A); experiment: Displacement of [125I]-His5, D-Tyr6]GnRH from mutant GnRHR, GnRHR D302A; in short: as §1
Gonadotropin-releasing hormone receptor (Homo sapiens, UniProt P30968, D302A), sequence (P30968 whole entry D302A): as the sequence (P30968 whole entry W291F) above, with F291W, D302A counted along it

[10] = molecular target: Gonadotropin-releasing hormone receptor (Homo sapiens, UniProt P30968, D302N); experiment: Displacement of [125I]-His5, D-Tyr6]GnRH from mutant GnRHR, GnRHR D302N; in short: as §1
Gonadotropin-releasing hormone receptor (Homo sapiens, UniProt P30968, D302N), sequence (P30968 whole entry D302N): as the sequence (P30968 whole entry W291F) above, with F291W, D302N counted along it

[11] = molecular target: Gonadotropin-releasing hormone receptor (Homo sapiens, UniProt P30968, N305K); experiment: Displacement of [125I]-His5, D-Tyr6]GnRH from mutant GnRHR, GnRHR N305K; in short: as §1
[12] = molecular target: Gonadotropin-releasing hormone receptor (Homo sapiens, UniProt P30968, H306E); experiment: Displacement of [125I]-His5, D-Tyr6]GnRH from mutant GnRHR, GnRHR H306E; in short: as §1
[13] = molecular target: Gonadotropin-releasing hormone receptor (Homo sapiens, UniProt P30968, F309Q); experiment: Displacement of [125I]-His5, D-Tyr6]GnRH from mutant GnRHR, GnRHR F309Q; in short: as §1
Gonadotropin-releasing hormone receptor (Homo sapiens, UniProt P30968, F309Q), sequence (P30968 whole entry F309Q): as the sequence (P30968 whole entry W291F) above, with F291W, F309Q counted along it

[14] = molecular target: Gonadotropin-releasing hormone receptor (Homo sapiens, UniProt P30968, F313L); experiment: Displacement of [125I]-His5, D-Tyr6]GnRH from mutant GnRHR, GnRHR F313L; in short: as §1
Gonadotropin-releasing hormone receptor (Homo sapiens, UniProt P30968, F313L), sequence (P30968 whole entry F313L): as the sequence (P30968 whole entry W291F) above, with F291W, F313L counted along it

[15] = molecular target: Gonadotropin-releasing hormone receptor (Homo sapiens, UniProt P30968, Y284F); experiment: Displacement of [125I]-His5, D-Tyr6]GnRH from mutant GnRHR, GnRHR Y284F
Gonadotropin-releasing hormone receptor (Homo sapiens, UniProt P30968, Y284F), sequence (P30968 whole entry Y284F): as the sequence (P30968 whole entry W291F) above, with Y284F, F291W counted along it

[16] = molecular target: Gonadotropin-releasing hormone receptor (Homo sapiens, UniProt P30968, F272L); experiment: Displacement of [125I]-His5, D-Tyr6]GnRH from mutant GnRHR, GnRHR F272L; in short: as §1
Gonadotropin-releasing hormone receptor (Homo sapiens, UniProt P30968, F272L), sequence (P30968 whole entry F272L): as the sequence (P30968 whole entry W291F) above, with F272L, F291W counted along it

[17] = molecular target: Gonadotropin-releasing hormone receptor (Homo sapiens, UniProt P30968, L112K); experiment: Displacement of [125I]-His5, D-Tyr6]GnRH from mutant GnRHR, GnRHR L112K; in short: as §1
Gonadotropin-releasing hormone receptor (Homo sapiens, UniProt P30968, L112K), sequence (P30968 whole entry L112K): as the sequence (P30968 whole entry W291F) above, with L112K, F291W counted along it

[18] = molecular target: Gonadotropin-releasing hormone receptor (Homo sapiens, UniProt P30968, L117A); experiment: Displacement of [125I]-His5, D-Tyr6]GnRH from mutant GnRHR, GnRHR L117A; in short: as §1
[19] = molecular target: Gonadotropin-releasing hormone receptor (Homo sapiens, UniProt P30968, S118A); experiment: Displacement of [125I]-His5, D-Tyr6]GnRH from mutant GnRHR, GnRHR S118A
[20] = molecular target: Gonadotropin-releasing hormone receptor (Homo sapiens, UniProt P30968, K121A); experiment: Displacement of [125I]-His5, D-Tyr6]GnRH from mutant GnRHR, GnRHR K121A; in short: as §1
Gonadotropin-releasing hormone receptor (Homo sapiens, UniProt P30968, K121A), sequence (P30968 whole entry K121A): as the sequence (P30968 whole entry W291F) above, with K121A, F291W counted along it

[21] = molecular target: Gonadotropin-releasing hormone receptor (Homo sapiens, UniProt P30968, H182A); experiment: Displacement of [125I]-His5, D-Tyr6]GnRH from mutant GnRHR, GnRHR H182A; in short: as §1
Gonadotropin-releasing hormone receptor (Homo sapiens, UniProt P30968, H182A), sequence (P30968 whole entry H182A): as the sequence (P30968 whole entry W291F) above, with H182A, F291W counted along it

[22] = molecular target: Gonadotropin-releasing hormone receptor (Homo sapiens, UniProt P30968, S186D); experiment: Displacement of [125I]-His5, D-Tyr6]GnRH from mutant GnRHR, GnRHR S186D
[23] = molecular target: Gonadotropin-releasing hormone receptor (Homo sapiens, UniProt P30968, S186K); experiment: Displacement of [125I]-His5, D-Tyr6]GnRH from mutant GnRHR, GnRHR S186K
[24] = molecular target: Gonadotropin-releasing hormone receptor (Homo sapiens, UniProt P30968, Q189A); experiment: Displacement of [125I]-His5, D-Tyr6]GnRH from mutant GnRHR, GnRHR Q189A; in short: as §1
Gonadotropin-releasing hormone receptor (Homo sapiens, UniProt P30968, Q189A), sequence (P30968 whole entry Q189A): as the sequence (P30968 whole entry W291F) above, with Q189A, F291W counted along it

[25] = molecular target: Gonadotropin-releasing hormone receptor (Homo sapiens, UniProt P30968, Q189K); experiment: Displacement of [125I]-His5, D-Tyr6]GnRH from mutant GnRHR, GnRHR Q189K; in short: as §1
[26] = molecular target: Gonadotropin-releasing hormone receptor (Homo sapiens, UniProt P30968, Q189P); experiment: Displacement of [125I]-His5, D-Tyr6]GnRH from mutant GnRHR, GnRHR Q189P
[27] = molecular target: Gonadotropin-releasing hormone receptor (Homo sapiens, UniProt P30968, K191E); experiment: Displacement of [125I]-His5, D-Tyr6]GnRH from mutant GnRHR, GnRHR K191E; in short: as §1
[28] = molecular target: Gonadotropin-releasing hormone receptor (Homo sapiens, UniProt P30968, S203E); experiment: Displacement of [125I]-His5, D-Tyr6]GnRH from mutant GnRHR, GnRHR S203E
Gonadotropin-releasing hormone receptor (Homo sapiens, UniProt P30968, S203E), sequence (P30968 whole entry S203E): as the sequence (P30968 whole entry W291F) above, with S203E, F291W counted along it

[29] = molecular target: Gonadotropin-releasing hormone receptor (Homo sapiens, UniProt P30968, A50T); experiment: Displacement of [125I]-His5, D-Tyr6]GnRH from mutant GnRHR, GnRHR A50T; in short: as §1
[30] = molecular target: Gonadotropin-releasing hormone receptor (Homo sapiens, UniProt P30968, Q208E); experiment: Displacement of [125I]-His5, D-Tyr6]GnRH from mutant GnRHR, GnRHR Q208E
Gonadotropin-releasing hormone receptor (Homo sapiens, UniProt P30968, Q208E), sequence (P30968 whole entry Q208E): as the sequence (P30968 whole entry W291F) above, with Q208E, F291W counted along it

| IC50 [1] [nM] | IC50 [2] [nM] | IC50 [3] [nM] | IC50 [4] [nM] | IC50 [5] [nM] | IC50 [6] [nM] | IC50 [7] [nM] | IC50 [8] [nM] | IC50 [9] [nM] | IC50 [10] [nM] | IC50 [11] [nM] | IC50 [12] [nM] | IC50 [13] [nM] | IC50 [14] [nM] | IC50 [15] [nM] | IC50 [16] [nM] | IC50 [17] [nM] | IC50 [18] [nM] | IC50 [19] [nM] | IC50 [20] [nM] | Compound | other results |
| --- | --- | --- | --- | --- | --- | --- | --- | --- | --- | --- | --- | --- | --- | --- | --- | --- | --- | --- | --- | --- | --- |
| 17.7 | 6.8 | 24.5 | 27.2 | 11.2 | 15.2 | 277 | 164 | 11 | 27.3 | 3.7 | 48.8 | 222 | 623 | 28.8 | 16.9 | 24.2 | 4.8 | 46.8 | 82.3 | COc1c(C)cc(-c2[nH]c3ccc(C(C)(C)C(=O)N(CC(C)C)CC(C)C)cc3c2[C@H](C)CNCCc2ccccc2)cc1C | IC50 [21]: 3.7 nM; IC50 [22]: 11.3 nM; IC50 [23]: 13.1 nM; IC50 [24]: 10 nM; IC50 [25]: 15.8 nM; IC50 [26]: 10.8 nM; IC50 [27]: 11 nM; IC50 [28]: 15.1 nM; IC50 [29]: 17.8 nM; IC50 [30]: 6 nM |
| 8.1 | 60.1 | 5.7 | 6.1 | 1.9 | 2.4 | 35.3 | 6.5 | 42.2 | 16.5 | 12.4 | 52.8 | 65.1 | 5.6 | 2.8 | 4.4 | 3.5 | 4.1 | 3.3 | 267 | CC(C)C[C@H](NC(=O)[C@@H](Cc1ccc(O)cc1)NC(=O)[C@H](Cc1c[nH]cn1)NC(=O)[C@H](CO)NC(=O)[C@H](Cc1c[nH]c2ccccc12)NC(=O)[C@H](Cc1c[nH]cn1)NC(=O)[C@@H]1CCC(=O)N1)C(=O)N[C@@H](CCCN=C(N)N)C(=O)N1CCC[C@H]1C(=O)NCC(N)=O | IC50 [21]: 6.6 nM; IC50 [22]: 3.1 nM; IC50 [23]: 4.1 nM; IC50 [24]: 2.4 nM; IC50 [25]: 2.4 nM; IC50 [26]: 1.9 nM; IC50 [27]: 3.7 nM; IC50 [28]: 2.9 nM; IC50 [29]: 3.6 nM; IC50 [30]: 15 nM |
